In ChEMBL document CHEMBL3259541, “Synthesis and biological evaluation of antimetastatic agents predicated upon dihydromotuporamine C and its carbocyclic derivatives” (J Med Chem, 2014):

Assays:
L3.6pl [1] = assay: Effect on intracellular ceramide population in human L3.6PL cells assessed as sphingomyelin N20:0 level measured as contribution to total ceramide population at 0.6 uM after 48 hrs incubation by mass spectrometry analysis (reference value: 1.1%); type: functional
L3.6pl [2] = assay: Effect on intracellular ceramide population in human L3.6PL cells assessed as sphingomyelin N22:1 level measured as contribution to total ceramide population at 0.6 uM after 48 hrs incubation by mass spectrometry analysis (reference value: 6.5%); type: functional
L3.6pl [3] = assay: Effect on intracellular ceramide population in human L3.6PL cells assessed as sphingomyelin N24:3 level measured per mg of protein at 0.6 uM after 48 hrs incubation by mass spectrometry analysis (reference value: 0.05 +/- 0.02 nmol); type: functional
L3.6pl [4] = assay: Effect on intracellular ceramide population in human L3.6PL cells assessed as sphingomyelin N24:0 level measured per mg of protein at 0.6 uM after 48 hrs incubation by mass spectrometry analysis (reference value: 0.22 +/- 0.06 nmol); type: functional
L3.6pl [5] = assay: Effect on intracellular ceramide population in human L3.6PL cells assessed as sphingomyelin N18:1 level measured per mg of protein at 0.6 uM after 48 hrs incubation by mass spectrometry analysis (reference value: 0.08 +/- 0.02 nmol); type: functional
L3.6pl [6] = assay: Effect on intracellular ceramide population in human L3.6PL cells assessed as sphingomyelin N22:0 level measured per mg of protein at 0.6 uM after 48 hrs incubation by mass spectrometry analysis (reference value: 0.30 +/- 0.10 nmol); type: functional
L3.6pl [7] = assay: Effect on intracellular ceramide population in human L3.6PL cells assessed as sphingomyelin N22:1 level measured per mg of protein at 0.6 uM after 48 hrs incubation by mass spectrometry analysis (reference value: 0.23 +/- 0.07 nmol); type: functional
L3.6pl [8] = assay: Effect on intracellular ceramide population in human L3.6PL cells assessed as sphingomyelin N21:0 level measured per mg of protein at 0.6 uM after 48 hrs incubation by mass spectrometry analysis (reference value: 0.03 +/- 0.01 nmol); type: functional
L3.6pl [9] = assay: Effect on intracellular ceramide population in human L3.6PL cells assessed as sphingomyelin N24:2 level measured per mg of protein at 0.6 uM after 48 hrs incubation by mass spectrometry analysis (reference value: 0.25 +/- 0.09 nmol); type: functional
L3.6pl [10] = assay: Effect on intracellular ceramide population in human L3.6PL cells assessed as sphingomyelin N22:2 level measured per mg of protein at 0.6 uM after 48 hrs incubation by mass spectrometry analysis (reference value: 0.02 +/- 0.00 nmol); type: functional
L3.6pl [11] = assay: Effect on intracellular ceramide population in human L3.6PL cells assessed as sphingomyelin N16:1 level measured per mg of protein at 0.6 uM after 48 hrs incubation by mass spectrometry analysis (reference value: 0.24 +/- 0.04 nmol); type: functional
L3.6pl [12] = assay: Effect on intracellular ceramide population in human L3.6PL cells assessed as sphingomyelin N16:0 level measured as contribution to total ceramide population at 0.6 uM after 48 hrs incubation by mass spectrometry analysis (reference value: 37.3%); type: functional
L3.6pl [13] = assay: Effect on intracellular ceramide population in human L3.6PL cells assessed as sphingomyelin N26:1 level measured per mg of protein at 0.6 uM after 48 hrs incubation by mass spectrometry analysis (reference value: 0.01 +/- 0.00 nmol); type: functional
CHO-MG = assay: Cytotoxicity against polyamine transporter deficient CHO-MG cells assessed as cell growth after 48 hrs incubation by MTS assay in presence of 1 mM aminoguanidine; type: ADME, cell-based; details: Cricetulus griseus
In short: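 CHO and polyamine-transport-deficient CHO-MG* cells pretreated 24 h with 1 mM aminoguanidine, then exposed to compound for 48 h at 37 °C. Triplicate. IC50 taken as 50% growth inhibition. PTS selectivity expressed as the CHO-MG*/CHO IC50 ratio.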

L3.6pl [14] = assay: Effect on intracellular ceramide population in human L3.6PL cells assessed as sphingomyelin N20:1 level measured per mg of protein at 0.6 uM after 48 hrs incubation by mass spectrometry analysis (reference value: 0.04 +/- 0.01 nmol); type: functional
L3.6pl [15] = assay: Effect on intracellular ceramide population in human L3.6PL cells assessed as sphingomyelin N15:0 level measured per mg of protein at 0.6 uM after 48 hrs incubation by mass spectrometry analysis (reference value: 0.09 +/- 0.02 nmol); type: functional
L3.6pl [16] = assay: Effect on intracellular ceramide population in human L3.6PL cells assessed as sphingomyelin N17:0 level measured per mg of protein at 0.6 uM after 48 hrs incubation by mass spectrometry analysis (reference value: 0.09 +/- 0.03 nmol); type: functional
L3.6pl [17] = assay: Effect on intracellular ceramide population in human L3.6PL cells assessed as sphingomyelin N20:0 level measured per mg of protein at 0.6 uM after 48 hrs incubation by mass spectrometry analysis (reference value: 0.09 +/- 0.03 nmol); type: functional
L3.6pl [18] = assay: Effect on intracellular ceramide population in human L3.6PL cells assessed as sphingomyelin N24:1 level measured per mg of protein at 0.6 uM after 48 hrs incubation by mass spectrometry analysis (reference value: 0.85 +/- 0.38 nmol); type: functional
L3.6pl [19] = assay: Effect on intracellular ceramide population in human L3.6PL cells assessed as sphingomyelin N23:2 level measured per mg of protein at 0.6 uM after 48 hrs incubation by mass spectrometry analysis (reference value: 0.03 +/- 0.02 nmol); type: functional
L3.6pl [20] = assay: Effect on intracellular ceramide population in human L3.6PL cells assessed as sphingomyelin N23:0 level measured per mg of protein at 0.6 uM after 48 hrs incubation by mass spectrometry analysis (reference value: 0.08 +/- 0.04 nmol); type: functional
L3.6pl [21] = assay: Effect on intracellular ceramide population in human L3.6PL cells assessed as sphingomyelin N16:0 level measured per mg of protein at 0.6 uM after 48 hrs incubation by mass spectrometry analysis (reference value: 3.21 +/- 0.90 nmol); type: functional
L3.6pl [22] = assay: Effect on intracellular ceramide population in human L3.6PL cells assessed as sphingomyelin N19:0 level measured per mg of protein at 0.6 uM after 48 hrs incubation by mass spectrometry analysis (reference value: 0.01 +/- 0.01 nmol); type: functional
L3.6pl [23] = assay: Effect on intracellular ceramide population in human L3.6PL cells assessed as sphingomyelin N14:0 level measured per mg of protein at 0.6 uM after 48 hrs incubation by mass spectrometry analysis (reference value: 0.12 +/- 0.03 nmol); type: functional
L3.6pl [24] = assay: Effect on intracellular ceramide population in human L3.6PL cells assessed as ceramide N16:0 to N22:1 ratio measured at 0.6 uM after 48 hrs incubation by mass spectrometry analysis (reference value: 5.8 no_unit)
[25] = Cytotoxicity against human L3.6PL cells assessed as inhibition of cell growth after 48 hrs incubation by MTS assay in presence of 250 uM aminoguanidine treated 24 hrs prior compound addition; type: functional, cell-based; details: for IC50: Homo sapiens, L3.6pl
In short: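 L3.6pl cells pretreated 24 h with 250 μM aminoguanidine, then incubated with compound for 48 h at 37 °C. Triplicate. IC50 is the concentration giving 50% growth inhibition and IC5 the concentration giving 5% inhibition, both versus untreated control.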

Row | SMILES | Activity (L3.6pl [1]) [%] | Activity (L3.6pl [2]) [%] | Activity (L3.6pl [3]) [nmol] | Activity (L3.6pl [4]) [nmol] | Activity (L3.6pl [5]) [nmol] | Activity (L3.6pl [6]) [nmol] | Activity (L3.6pl [7]) [nmol] | Activity (L3.6pl [8]) [nmol] | Activity (L3.6pl [9]) [nmol] | Activity (L3.6pl [10]) [nmol] | Activity (L3.6pl [11]) [nmol] | Activity (L3.6pl [12]) [%] | Activity (L3.6pl [13]) [nmol] | IC50 (CHO-MG) [µM] | Activity (L3.6pl [14]) [nmol] | Activity (L3.6pl [15]) [nmol] | Activity (L3.6pl [16]) [nmol] | Activity (L3.6pl [17]) [nmol] | Activity (L3.6pl [18]) [nmol] | Activity (L3.6pl [19]) [nmol] | also measured
1 | Cl.NCCCNCCCNCC1CCCCCCCCCCCCCC1 | 1.5 | 4.6 | 0.06 | 0.25 | 0.14 | 0.46 | 0.3 | 0.04 | 0.31 | 0.03 | 0.34 | 38.4 | 0.01 | 87.3 | 0.05 | 0.17 | 0.16 | 0.15 | 1.1 | 0.02 | Activity (L3.6pl [20]): 0.1 nmol; Activity (L3.6pl [21]): 4.36 nmol; Activity (L3.6pl [22]): 0.02 nmol; Activity (L3.6pl [23]): 0.2 nmol; Ratio (L3.6pl [24]): 8.4; IC5 [25]: 80 µM; IC50 [25]: 89.4 µM
2 | Cl.NCCCNCCCN1CCCCCCCCCCCCCC1 | 0.6 | 18.6 | 0.06 | 0.21 | 0.13 | 0.4 | 0.26 | 0.04 | 0.27 | 0.02 | 0.31 | 20.3 | 0.01 | 2.96 | 0.04 | 0.15 | 0.14 | 0.14 | 0.99 | 0.02 | Activity (L3.6pl [20]): 0.09 nmol; Activity (L3.6pl [21]): 4.01 nmol; Activity (L3.6pl [22]): 0.02 nmol; Activity (L3.6pl [23]): 0.24 nmol; Ratio (L3.6pl [24]): 1.1; IC5 [25]: 0.6 µM; IC50 [25]: 0.99 µM
